High-throughput results (PubChem BioAssay)
DAGLB inhibitor: blocks human DAGLB lipase activity; HEK293T DAGLB membrane lysate, EnzChek fluorogenic substrate; inhibition, % at 5.17 µM; 340,000 compounds, 0.059% hits; in the data active = inhibition above about 34%;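 also: 0% = enzyme with vehicle and 100% = wells lacking enzyme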
Target sequence (Q8NCG7 whole entry, looked up): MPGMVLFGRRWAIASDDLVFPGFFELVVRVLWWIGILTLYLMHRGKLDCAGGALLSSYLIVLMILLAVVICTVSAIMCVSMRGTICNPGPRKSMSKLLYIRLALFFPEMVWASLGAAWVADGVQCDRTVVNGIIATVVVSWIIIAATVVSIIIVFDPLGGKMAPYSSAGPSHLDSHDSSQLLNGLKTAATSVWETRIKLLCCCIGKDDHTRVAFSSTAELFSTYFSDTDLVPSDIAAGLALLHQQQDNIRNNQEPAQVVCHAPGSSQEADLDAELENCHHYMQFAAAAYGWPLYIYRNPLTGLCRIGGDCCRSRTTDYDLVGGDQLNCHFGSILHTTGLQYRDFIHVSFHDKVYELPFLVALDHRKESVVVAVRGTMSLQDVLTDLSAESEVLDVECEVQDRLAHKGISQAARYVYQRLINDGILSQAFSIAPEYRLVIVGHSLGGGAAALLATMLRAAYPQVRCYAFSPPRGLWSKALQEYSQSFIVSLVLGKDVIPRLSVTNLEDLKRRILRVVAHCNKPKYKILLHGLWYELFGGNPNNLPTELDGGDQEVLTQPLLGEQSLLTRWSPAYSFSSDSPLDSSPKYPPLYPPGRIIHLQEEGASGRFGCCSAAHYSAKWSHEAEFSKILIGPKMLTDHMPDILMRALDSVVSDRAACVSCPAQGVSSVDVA
bovine MsrA act: activators of bovine methionine sulfoxide reductase A; purified bovine MsrA, absorbance read-out; activation, % at 10.6 µM; 360,000 compounds, 0.3% hits; AID 602163; in the data active = activation above about 7.5%;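 also: 0% = vehicle and 100% = reference activator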
MIN6 prolif: induces beta-cell replication in MIN6 cells; MIN6 cells proliferation, ATPlite luminescence, 48 h; cells starved in 0.2% serum; 100% = growth in 10% serum; proliferation, % at 10 µM; 330,000 compounds, 0.29% hits; AID 2380;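 active = compounds whose signal lies at least 3.5 SD above the mean of all wells on their plate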;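 also: 0% = DMSO-treated cells in low-serum medium and 100% = 10% serum control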
MsrA inhibitor: inhibitors of bovine MsrA; AID 651718; 360,000 compounds, 0.75% hits; purified bovine MsrA, absorbance read-out; inhibition, % at 15.5 µM; in the data active = inhibition above about 4.5%;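 also: 0% = vehicle wells with enzyme and 100% = reference inhibitor wells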
MT1-MMP act inh: MT1-MMP (human) activation inhibition; P50281; HT1080 RFP-PRO-GFP cells, GFP/RFP ratio fluorescence, overnight; percent of plate control window, DMSO zero; GFP/RFP ratio change, % at 20 µM; 360,000 compounds, 0.061% hits;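 active = GFP/RFP ratio change of at least 30% with cell ATP level not reduced by more than half and red fluorescence within 50% of control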
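Material: RFP-PRO-GFP reporter HT1080 cells. Dosing: single-point 20 µM compound, 1% DMSO. Controls: DMSO and RFP-L50D-GFP cell wells. Timing: cells overnight before dosing, compound overnight, 37 °C, 5% CO2. Measure: GFP/RFP fluorescence ratio.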
SKN-1 inh: inhibitors of C. elegans SKN-1; AID 624304; 360,000 compounds, 0.49% hits; C. elegans VP596 Pgst-4::GFP/RFP ratio, acrylamide-induced, 24 h; inhibition, % at 21.8 µM;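 active = interference check ratio from 0.5 to 1.5 plus GFP to RFP signal ratio inhibition reaching or exceeding a fixed threshold, cut at about 30% in these data, passing the limit was not always enough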
Active calls of the source: *; . = no result given. Sampled rows, rich in hits. Any-hit rate of the full collection: about 1.8%.

SMILES	DAGLB inhibitor	bovine MsrA act	MIN6 prolif	MsrA inhibitor	MT1-MMP act inh	SKN-1 inh
O=C(/C=C/Nc1cccc(F)c1)c1ccco1	3	-1	-2	2	2	35
N#CC(=Cc1cccs1)c1nc(-c2ccc(Cl)cc2)cs1	-19	1	.	1	-5	62*
CN(C)c1ccc(/C=C(\NC(=O)c2ccccc2)C(=O)NCc2cccnc2)cc1	0	-4	-1	4	3	9
CC(=O)Nc1ccc(NC(=O)CSc2nc3c(=O)n(C)c(=O)n(C)c3n2C)cc1	-1	-3	-5	0	-1	-11
CCOC(=O)CN1CC23C=CC(O2)C(C(=O)NCc2cccs2)C3C1=O (stereo not drawn)	2	-6	0	4	5	37*
CCCCOC(=O)c1ccc(NC(C)=O)cc1	0	-4	2	0	-1	9
Cc1cc(N2CCN(C(=O)OC(C)(C)C)C[C@@H]2C)ccc1N1CCN(Cc2ccccc2)[C@H](C)C1	.	.	.	0	.	.
Cc1cccnc1Nc1nc(-c2ccc(F)cc2)cs1	-9	-2	-6	-1	1	42*
C=CCn1cccc(C(=O)Nc2ccc(SC)cc2)c1=O	-2	-1	3	3	-1	-6
COc1cc(/C=C2/SC(=S)N(Cc3ccccc3)C2=O)cc(Cl)c1O	-12	-3	.	0	9	36*
O=C1c2cccc3c([N+](=O)[O-])ccc(c23)C(=O)N1Cc1cccnc1	-4	-6	.	7.9*	-134	-21
CC1CC(C)CN(CCCNC(=O)CCNC(=O)Cn2cnc3ccccc3c2=O)C1 (stereo not drawn)	-5	-4	0	0	-2	13
C#CCN1C[C@@]2(O)CC[C@@H](O)[C@@H](OC)[C@@H]2[C@@]1(C)[C@H](O)CC=C(C)C	.	.	.	0	.	.
O=C(CSc1nnc(CN2CCOCC2)n1-c1ccc(Cl)cc1)N1CCc2ccccc21	-1	-9	2	0	-2	42*
O=C(N/N=C/c1cccnc1)c1sc2ccccc2c1Cl	0	-3	9	1	-5	2
CN(C)CCNc1ncnc2c1sc1nc(N3CCCC3)c3c(c12)CC(C)(C)OC3	1	0	-4	1	8	50*
O=C(Cn1c(C(F)(F)F)nc2ccccc21)c1ccc(F)cc1	-1	-4	-3	0	1	35*
COc1cc(/C=N/N(CCO)C2=NS(=O)(=O)c3ccccc32)cc(OC)c1OC	0	-5	1	3	-2	35*
CC(=O)Nc1cc(NC(C)=O)cc(C(=O)OCC(=O)N2CC(C)OC(C)C2)c1 (stereo not drawn)	-5	-3	4	-1	2	36*
O=C(NN=Cc1ccccc1C(=O)O)c1ccc(NS(=O)(=O)c2cccs2)cc1	-1	-4	-3	5	-4	-13
Oc1ccc(C=NNC(=S)Nc2ccccc2)nc1	2	-3	.	4	6	45*
CCCn1c(O)c(N=NC(=O)CNC(=O)c2ccncc2)c2ccccc21	0	-3	4	3	2	-21
COc1ccc2cc3cc(C(=O)NCCC(C)C)oc3nc2c1	-5	-2	-2	1	3	8
O=Cc1cc([B-](F)(F)F)cs1	.	.	.	0	.	.
c1ccc(C2(Cn3ccc4ccccc43)OCCO2)cc1	-8	-1	-6	0	-6	44*
SMILES	DAGLB inhibitor	bovine MsrA act	MIN6 prolif	MsrA inhibitor	MT1-MMP act inh	SKN-1 inh
Cc1cc(C)nc(N2C(=O)CC(C(C)c3ccccc3)C2=O)n1 (stereo not drawn)	1	1	-3	0	0	37*
CN(C)c1ccc(/C=C/c2ccc3ccccc3n2)cc1	-24	-2	.	.	-57	58*
Cc1ccc(/C=C2/SC(=S)N(CCCC(=O)Nc3cc([N+](=O)[O-])ccc3O)C2=O)cc1	4	0	-7	1	12	2
CCC1(C)Cc2c(C#N)c(N)sc(=S)c2CO1 (stereo not drawn)	1	-1	2	2	-17	46*
CC(C)(C)c1ccc(S(=O)(=O)N2CCN(C(=O)C(=O)c3cccc(C(F)(F)F)c3)CC2)cc1	.	.	.	0	.	.
O=C(/C=C/Nc1ccc(F)c(Cl)c1)c1ccco1	0	2	-4	1	-2	75*
N=C1C=CC(=C(c2ccc(N)cc2)c2ccc(N)cc2)C=C1	21	0	.	0	93	60*
O=[N+]([O-])c1ccc(Oc2cccc(Br)c2)c2ccncc12	-4	-2	-3	1	-10	5
O=C1C2C3CC4C5C3C1C5C1(SCCS1)C42 (stereo not drawn)	.	-5	.	0	1	-5
CCn1c(C)nc2cc(C(=O)N/N=C(\C)c3ccc(N4CCOCC4)cc3)ccc21	-2	-7	3	1	4	17
CCN(CCCNC(=O)CC(C(=O)N1CCc2ccccc21)n1ccnc1)c1cccc(C)c1 (stereo not drawn)	6	-2	-2	-2	-1	38*
O=C(C=Cc1ccccc1)CC(c1ccccc1)N1CCOCC1 (stereo not drawn)	-5	-6	.	2	5	83*
C[C@H]1[C@H](c2ccccc2)Oc2cccc(NCCc3ccccc3)c2S(=O)(=O)N1Cc1cccc(F)c1	.	.	.	0	.	.
COc1ccc(NC(=O)c2c(Cl)cnn2C)c(C)c1	-1	-1	-3	2	1	2
N#Cc1c(N2CCCCC2)nc(N)c2c(N)nc3c(c12)CC(c1ccccc1)O3 (stereo not drawn)	-2	-2	0	4	-6	-6
COC(=O)N1C[C@H](OCc2cn(-c3ccc(OC)cc3)nn2)[C@H]2C[C@@H]1c1ccccc1O2	.	.	.	1	.	.
O=C(COc1ccccc1)NCC(=O)N1CCCC1	-2	-6	-3	-1	0	-3
CCOC(=O)c1cc(-c2ccco2)nc2c1c(C)nn2-c1ccccc1	-2	-2	-4	3	4	40*
Cc1ccc(Cl)c(N/C=C/C(=O)c2ccccc2)c1	-8	-4	0	1	-6	51*
CCCCC1OC2(C)OC(=N)C1(C#N)C(C#N)(C#N)C2c1ccccc1 (stereo not drawn)	-2	-11	.	0	-7	44*
CCC1SC2=NC(C)=C(C(=O)OC)C(c3ccc(C(=O)OC)cc3)N2C1=O (stereo not drawn)	1	-2	-3	2	0	7
Fc1ccc(-n2nnc(-c3cccnc3Cl)n2)cc1	-10	-1	-5	-1	-2	68*
CCc1ccc(C(=O)Nc2ccc3nc(C)ccc3c2)cc1	0	-1	-4	1	5	44*
CC(=O)N(/N=C1\Sc2ccccc2C1=O)c1ccc(C)cc1C	-2	-4	-3	0	15	43*
CCCC(C(=O)NCC1CCCO1)N(Cc1ccccc1)C(=O)CNS(=O)(=O)c1ccccc1 (stereo not drawn)	-1	-1	0	0	2	42*
Cn1cc([C@@H]2C[C@H]3CN(Cc4cccc(Cl)c4)C(=O)[C@]34CCCN24)c2ccccc21	0	-3	-5	1	35	35*
O=C(c1ccc(S(=O)(=O)NCc2ccco2)cc1)N1CCN(c2ccc(F)cc2)CC1	-1	-5	2	1	3	33*
O=[N+]([O-])c1cccc(-c2c(-c3ccccc3)ncc3cc(F)ccc23)c1	-3	-2	-6	2	-1	37*
Cc1ccccc1OCCC(=O)OCC(=O)NC1CC1	1	-3	1	-1	4	6
CCN(c1cccc(C)c1)S(=O)(=O)c1ccc2c3c(cccc13)C(=O)N2	-1	-15	-1	-1	3	-20
